Assays:
[1] = Plasma clearance in Beagle dog at 0.5 mg/kg, iv; assay type: ADME, organism-based, Canis lupus familiaris; parameters: dose 0.5 mg/kg, route intravenous
Procedure, shortened: (§1)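 Male dogs, three per group. Dosed orally at 1 mg/kg or by intravenous infusion at 0.5 mg/kg. Vehicle was 5% DMSO + 5% Tween-80 in 90% saline, or 10% DMSO + 10% Tween-80 + 80% PEG400 for the reference drug. Foreleg blood samples were quantified by LC-MS. Parameters came from noncompartmental analysis of mean plasma concentrations.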

[2] = test system: Rattus norvegicus; assay: Toxicity in rat assessed as induction of food intake changes at 100 mg/kg, po dosed once daily for 2 weeks; assay type: organism-based; parameters: dose 100 mg/kg, route oral; settings: in vivo, 336 h
Procedure, shortened: (§2)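 Subacute toxicity in rats: oral dosing once daily for 2 weeks at 50 mg/kg (medium) or 100 mg/kg (high). Behavior, body weight, food intake, organ coefficients and survival rate were monitored.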

[3] = molecular target: Cytochrome P450 2D6 (Homo sapiens, UniProt P10635); assay: Inhibition of CYP2D6 (unknown origin); assay type: ADME
[4] = test system: Rattus norvegicus; assay: Toxicity in rat assessed as survival rate changes at 100 mg/kg, po dosed once daily for 2 weeks; assay type: organism-based; parameters: dose 100 mg/kg, route oral; settings: in vivo, 336 h; procedure, shortened: as §2
[5] = molecular target: T1, Coagulation factor VII (Homo sapiens, UniProt P08709); assay: Inhibition of human factor 7a using S-2366 chromogenic substrate
T1 sequence (P08709 whole entry): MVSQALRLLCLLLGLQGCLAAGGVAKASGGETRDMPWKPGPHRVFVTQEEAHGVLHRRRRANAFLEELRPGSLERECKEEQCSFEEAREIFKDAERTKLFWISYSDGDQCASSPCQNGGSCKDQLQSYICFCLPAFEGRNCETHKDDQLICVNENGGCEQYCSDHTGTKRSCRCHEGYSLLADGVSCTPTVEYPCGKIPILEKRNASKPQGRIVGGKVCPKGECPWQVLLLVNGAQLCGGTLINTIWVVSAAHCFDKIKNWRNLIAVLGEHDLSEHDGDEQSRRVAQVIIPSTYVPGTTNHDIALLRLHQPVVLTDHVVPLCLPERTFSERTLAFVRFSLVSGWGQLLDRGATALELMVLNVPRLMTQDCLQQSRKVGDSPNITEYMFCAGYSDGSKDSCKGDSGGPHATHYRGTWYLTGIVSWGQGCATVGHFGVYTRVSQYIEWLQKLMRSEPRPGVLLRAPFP
Procedure, shortened: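 Human enzyme and inhibitor were premixed and preincubated, then the chromogenic substrate was added. Substrate levels: 300 μM S-2765 (FXa, trypsin); 200 μM S-2366 (FIIa); 2 mM S-2366 (FVIIa, FXIa). pNA release was monitored continuously at 405 nm for 20 min at 37 °C. IC50 was obtained by nonlinear regression.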

[6] = test system: Rattus norvegicus; assay: Antithrombotic activity in rat model of arteriovenous shunt-induced thrombosis assessed as reduction in thrombus formation dosed orally 60 mins before shunt opening; settings: po
[7] = Plasma clearance in Sprague-Dawley rat at 3 mg/kg, iv; assay type: ADME, organism-based; parameters: dose 3 mg/kg, route intravenous
Procedure, shortened: (§3)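 Male Sprague-Dawley rats, 200−220 g, four per group. Vehicle was 5% DMSO + 5% Tween-80 in 90% saline. The reference drug was given in 10% DMSO + 10% Tween-80 + 80% PEG400 (40% solution in saline). Serial retrobulbar vein samples were quantified by LC-MS. Parameters came from noncompartmental analysis of mean plasma concentrations.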

[8] = molecular target: Cytochrome P450 2C9 (Homo sapiens, UniProt P11712); assay: Inhibition of CYP2C9 (unknown origin); assay type: ADME
[9] = AUC (0 to infinity) in Beagle dog at 1 mg/kg, po; assay type: ADME, organism-based, Canis lupus familiaris; parameters: time infinity, dose 1 mg/kg, route oral; settings: plasma; procedure, shortened: as §1
[10] = Elimination half life in Beagle dog at 1 mg/kg, po; assay type: ADME, organism-based, Canis lupus familiaris; parameters: dose 1 mg/kg, route oral; settings: in vivo; procedure, shortened: as §1
[11] = test system: Rattus norvegicus; assay: Antithrombotic activity in rat model of FeCl3-induced venous thrombosis assessed as reduction in thrombus formation dosed orally 60 mins before thrombus formation; settings: po
[12] = test system: Plasma; assay: Anticoagulant activity in citrated rabbit plasma assessed as drug concentration required to double plasma clotting time preincubated for 10 mins at 37 degC by coagulometry; assay type: functional, Oryctolagus cuniculus
Procedure, shortened: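 Test compound or DMSO added to citrated rabbit plasma (3.8% sodium citrate, 10:90 v/v) and preincubated 10 min at 37 °C. PT and aPTT clotting times measured on a coagulometer with commercial kits. Activity expressed as the concentration needed to double plasma clotting time (CT2, μM).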

[13] = Tmax in Beagle dog at 1 mg/kg, po; assay type: ADME, organism-based, Canis lupus familiaris; parameters: dose 1 mg/kg, route oral; settings: in vivo; procedure, shortened: as §1
[14] = test system: Salmonella typhimurium; assay: Genotoxicity in Salmonella typhimurium by Ames test; assay type: toxicity, organism-based; settings: salmonella enterica subsp. enterica serovar typhimurium
[15] = molecular target: Cytochrome P450 3A4 (Homo sapiens, UniProt P08684); assay: Inhibition of CYP3A4 (unknown origin); assay type: ADME
[16] = test system: Rattus norvegicus; assay: Toxicity in rat assessed as induction of behavioral changes at 100 mg/kg, po dosed once daily for 2 weeks; assay type: organism-based; parameters: dose 100 mg/kg, route oral; settings: in vivo, 336 h; procedure, shortened: as §2
[17] = test system: V79; assay: Toxicity in Chinese hamster V79 cells by micronucleus Assay; assay type: cell-based, Cricetulus griseus
[18] = Cmax in Beagle dog at 1 mg/kg, po; assay type: ADME, organism-based, Canis lupus familiaris; parameters: dose 1 mg/kg, route oral; settings: in vivo; procedure, shortened: as §1
[19] = Oral bioavailability in Sprague-Dawley rat at 10 mg/kg; assay type: ADME, organism-based; settings: in vivo; procedure, shortened: as §3
[20] = molecular target: T2, Cytochrome P450 2C8 (Homo sapiens, UniProt P10632); assay: Inhibition of CYP2C8 (unknown origin); assay type: ADME
T2 sequence (P10632 whole entry): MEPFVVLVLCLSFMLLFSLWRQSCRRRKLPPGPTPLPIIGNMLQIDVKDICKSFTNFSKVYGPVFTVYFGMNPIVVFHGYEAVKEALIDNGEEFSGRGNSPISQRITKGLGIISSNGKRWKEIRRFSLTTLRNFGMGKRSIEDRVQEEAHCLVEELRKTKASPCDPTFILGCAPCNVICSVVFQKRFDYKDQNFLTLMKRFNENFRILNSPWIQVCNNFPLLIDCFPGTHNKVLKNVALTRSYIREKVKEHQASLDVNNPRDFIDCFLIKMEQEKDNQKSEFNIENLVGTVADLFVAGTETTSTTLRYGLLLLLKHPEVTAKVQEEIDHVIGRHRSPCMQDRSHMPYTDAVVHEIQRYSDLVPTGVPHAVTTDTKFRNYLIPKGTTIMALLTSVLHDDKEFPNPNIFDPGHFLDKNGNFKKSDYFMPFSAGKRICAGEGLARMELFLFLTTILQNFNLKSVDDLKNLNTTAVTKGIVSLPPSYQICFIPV

[21] = test system: Rattus norvegicus; assay: Induction of tail bleeding in rat assessed as prolongation of bleeding time dosed orally 60 mins before surgery; assay type: organism-based; settings: in vivo, po, 1 h
Procedure, shortened: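 Anesthetized rats were dosed orally with compound suspended in 0.5% CMC-Na, or vehicle, 60 min before the tail was transected 4 mm from the tip. The tail was immersed vertically in saline at 37 °C. Bleeding time was taken as the point when flow ceased for >30 s, with a 30 min maximum.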

[22] = AUC (0 to infinity) in Beagle dog at 0.5 mg/kg, iv; assay type: ADME, organism-based, Canis lupus familiaris; parameters: time infinity, dose 0.5 mg/kg, route intravenous; settings: plasma; procedure, shortened: as §1
[23] = Oral bioavailability in Beagle dog at 1 mg/kg; assay type: ADME, organism-based, Canis lupus familiaris; settings: in vivo; procedure, shortened: as §1
[24] = AUC (0 to infinity) in Sprague-Dawley rat at 3 mg/kg, iv; assay type: ADME, organism-based; parameters: time infinity, dose 3 mg/kg, route intravenous; settings: plasma; procedure, shortened: as §3
[25] = test system: Rattus norvegicus; assay: Toxicity in rat assessed as induction of food intake changes at 50 mg/kg, po dosed once daily for 2 weeks; assay type: organism-based; parameters: dose 50 mg/kg, route oral; settings: in vivo, 336 h; procedure, shortened: as §2
[26] = test system: Rattus norvegicus; assay: Toxicity in rat assessed as induction of body weight changes at 50 mg/kg, po dosed once daily for 2 weeks; assay type: organism-based; parameters: dose 50 mg/kg, route oral; settings: in vivo, 336 h; procedure, shortened: as §2

Chain of Cytochrome P450 2D6 (P10635 whole entry): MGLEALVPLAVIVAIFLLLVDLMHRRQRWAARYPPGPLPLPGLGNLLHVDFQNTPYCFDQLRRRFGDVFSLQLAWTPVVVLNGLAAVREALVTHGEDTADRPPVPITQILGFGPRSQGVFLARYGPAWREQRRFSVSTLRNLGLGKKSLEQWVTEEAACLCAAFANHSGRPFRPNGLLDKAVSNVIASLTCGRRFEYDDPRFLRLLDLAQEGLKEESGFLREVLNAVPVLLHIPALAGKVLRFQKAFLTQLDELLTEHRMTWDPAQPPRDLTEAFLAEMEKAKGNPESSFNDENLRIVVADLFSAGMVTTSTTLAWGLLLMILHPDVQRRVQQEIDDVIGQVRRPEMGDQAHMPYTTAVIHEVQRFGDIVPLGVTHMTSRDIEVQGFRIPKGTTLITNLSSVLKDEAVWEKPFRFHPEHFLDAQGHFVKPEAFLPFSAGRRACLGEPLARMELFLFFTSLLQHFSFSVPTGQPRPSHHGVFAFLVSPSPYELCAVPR
Chain of Cytochrome P450 2C9 (P11712 whole entry): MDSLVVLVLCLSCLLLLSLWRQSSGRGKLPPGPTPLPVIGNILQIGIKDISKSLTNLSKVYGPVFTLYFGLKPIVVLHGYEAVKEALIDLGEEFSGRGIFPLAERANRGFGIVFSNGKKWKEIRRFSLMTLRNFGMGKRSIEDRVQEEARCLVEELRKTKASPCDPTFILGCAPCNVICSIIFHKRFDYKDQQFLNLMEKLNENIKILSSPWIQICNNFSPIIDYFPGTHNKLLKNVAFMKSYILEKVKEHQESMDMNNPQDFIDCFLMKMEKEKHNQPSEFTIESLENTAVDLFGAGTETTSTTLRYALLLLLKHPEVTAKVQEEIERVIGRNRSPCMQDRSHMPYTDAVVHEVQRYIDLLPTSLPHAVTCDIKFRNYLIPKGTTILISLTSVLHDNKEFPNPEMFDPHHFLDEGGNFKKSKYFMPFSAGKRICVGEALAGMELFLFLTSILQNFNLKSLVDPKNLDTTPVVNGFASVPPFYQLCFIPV
Chain of Cytochrome P450 3A4 (P08684 whole entry): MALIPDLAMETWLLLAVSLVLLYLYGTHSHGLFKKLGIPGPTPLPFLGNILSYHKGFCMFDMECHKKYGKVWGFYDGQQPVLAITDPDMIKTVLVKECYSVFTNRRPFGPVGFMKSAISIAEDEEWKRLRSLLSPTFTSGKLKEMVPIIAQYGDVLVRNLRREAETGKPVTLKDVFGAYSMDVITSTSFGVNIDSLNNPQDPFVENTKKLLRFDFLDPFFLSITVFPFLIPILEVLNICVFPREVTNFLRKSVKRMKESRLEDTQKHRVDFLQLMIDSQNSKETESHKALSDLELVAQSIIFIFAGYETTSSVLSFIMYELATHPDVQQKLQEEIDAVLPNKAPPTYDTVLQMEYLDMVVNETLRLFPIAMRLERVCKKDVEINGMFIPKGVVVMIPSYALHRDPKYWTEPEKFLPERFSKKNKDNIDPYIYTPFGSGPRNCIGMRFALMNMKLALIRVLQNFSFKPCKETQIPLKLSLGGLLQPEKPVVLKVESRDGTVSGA

In the case of O=C(NC[C@@H]1OC(=O)N2c3ccc(N4CCOCC4=O)cc3OC[C@@H]12)c1ccc(Cl)s1, the clearance [1] is reported as 6.67 mL/min/kg, the Activity [2] is reported as “Non-toxic” and the IC50 [3] is reported as > 200 µM. For the same compound, the Activity [4] was “Non-toxic”, the IC50 [5] was > 100 µM and the ED50 [6] was 5.28 mg/kg. For the same compound, the clearance [7] was 3.35 mL/min/kg, the IC50 [8] was 43.2 µM and the AUC(0-inf) [9] was 1530 ng·h/mL. The half-life [10] was 2 h, the ED50 [11] was 5.63 mg/kg and the Activity [12] was 0.18 µM. For the same compound, the Tmax [13] was 0.5 h, the Activity [14] was “Non-toxic” and the IC50 [15] was 85.1 µM. For the same compound, the Activity [16] was “Non-toxic”, the Activity [17] was “Non-toxic” and the Cmax [18] was 530 ng/mL. The bioavailability [19] was 63.7%, the IC50 [20] was 99.7 µM and the Activity [21] was “Dose-dependent effect”. For the same compound, the AUC(0-inf) [22] was 1320 ng·h/mL, the bioavailability [23] was 92% and the AUC(0-inf) [24] was 15300 ng·h/mL. For the same compound, the Activity [25] was “Non-toxic” and the Activity [26] was “Non-toxic”.

Reference: ChEMBL document CHEMBL3351225, “Design, synthesis, and structure-activity and structure-pharmacokinetic relationship studies of novel [6,6,5] tricyclic fused oxazolidinones leading to the discovery of a potent, selective, and orally bioavailable FXa inhibitor” (J Med Chem, 2014)
